# In ChEMBL document CHEMBL1671723, “Bioavailability and efficacy of levofloxacin against Francisella tularensis in the common marmoset (Callithrix jacchus)” (Antimicrob Agents Chemother, 2010):
# The source made the active and inactive calls. The rule behind the calls is not given here.
# Experiments:
# [1] = Half life in human at 500 mg, po by LS/MS/MS analysis; assay type: ADME, organism-based; details: in vivo
# Rhesus monkey [2] = assay: AUC (0 to infinity) in Rhesus monkey at 15 mg/kg by […] analysis; assay type: ADME, organism-based, Macaca mulatta, Plasma; set-up: time infinity, dose 15 mg/kg; details: in vivo
# [3] = Cmax in Rhesus monkey at 15 mg/kg by […] analysis; assay type: ADME, organism-based, Macaca mulatta; set-up: dose 15 mg/kg; details: in vivo
# [4] = Half life in human at 500 mg, po QD measured on day 10 by LS/MS/MS analysis; assay type: ADME, organism-based; details: in vivo
# Francisella tularensis = assay: Antimicrobial activity against Francisella tularensis SCHU S4 infected in common marmoset assessed as survival of marmoset at 16.5 mg/kg BID for 10 days measured on day 24; assay type: functional, organism-based; set-up: dose 16.5 mg/kg
# Callithrix jacchus [5] = assay: AUC in common marmoset at 40 mg/kg, po measured on day 1 by […] analysis; assay type: ADME, organism-based, Plasma; set-up: dose 40 mg/kg, route oral; details: in vivo
# Method in brief: (§1)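 Six marmosets (25–64 months, 310–560 g) received one oral 40 mg/kg levofloxacin dose in banana milkshake. Two groups of three were bled at 0.5, 2 and 6 h or at 1, 4 and 8 h. Lithium-heparin plasma was stored at −70°C and assayed by LC-MS/MS-ESI against a spiked-plasma calibration curve (0.1–50 μg/ml). PK parameters were derived from the pooled profile.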
# [6] = Tmax in Rhesus monkey at 15 mg/kg followed by 4 mg/kg in 12 hrs dosing interval by […] analysis; assay type: ADME, organism-based, Macaca mulatta; details: in vivo
# [7] = Cmax in human at 500 mg, po by […] analysis; details: in vivo
# [8] = Half life in Rhesus monkey at 15 mg/kg followed by 4 mg/kg in 12 hrs dosing interval by LS/MS/MS analysis; assay type: ADME, organism-based, Macaca mulatta; details: in vivo
# [9] = Cmax in Rhesus monkey at 15 mg/kg followed by 4 mg/kg in 12 hrs dosing interval by […] analysis; assay type: ADME, organism-based, Macaca mulatta; set-up: dose 15 mg/kg; details: in vivo
# [10] = Half life in Rhesus monkey at 15 mg/kg by LS/MS/MS analysis; assay type: ADME, organism-based, Macaca mulatta; set-up: dose 15 mg/kg; details: in vivo
# [11] = Cmax in common marmoset at 40 mg/kg, po BID measured on day 7 by […] analysis; assay type: ADME, organism-based, Callithrix jacchus; set-up: dose 40 mg/kg, route oral; details: in vivo
# Method in brief: (§2)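 Oral levofloxacin, 40 mg/kg twice daily in banana milkshake for 7 consecutive days. Day-7 sampling: predose and 1, 4 and 8 h (group A, n=3); 0.5, 2, 6 and 12 h (group B, n=3). Lithium-heparin plasma was held at −70°C and quantified by LC-MS/MS-ESI against spiked-plasma standards (0.1–50 μg/ml). PK parameters were derived.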
# [12] = Half life in common marmoset at 40 mg/kg, po BID measured on day 7 by […] analysis; assay type: ADME, organism-based, Callithrix jacchus; set-up: dose 40 mg/kg, route oral; details: in vivo; method in brief: as §2
# Callithrix jacchus [13] = assay: AUC in common marmoset at 40 mg/kg, po BID measured on day 1 by […] analysis; assay type: ADME, organism-based, Plasma; set-up: dose 40 mg/kg, route oral; details: in vivo
# Method in brief: (§3)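 Marmosets were dosed orally with 40 mg/kg levofloxacin twice daily in banana milkshake for 7 days. On day 1, group A (n=3) was bled predose and at 1, 4 and 8 h, and group B (n=3) at 0.5, 2, 6 and 12 h. Heparinised plasma was stored at −70°C and measured by LC-MS/MS-ESI (calibration 0.1–50 μg/ml). PK parameters were calculated.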
# Rhesus monkey [14] = assay: AUC (0 to infinity) in Rhesus monkey at 15 mg/kg followed by 4 mg/kg in 12 hrs dosing interval by […] analysis; assay type: ADME, organism-based, Macaca mulatta, Plasma; set-up: dose 15 mg/kg, time infinity; details: in vivo
# [15] = Tmax in common marmoset at 40 mg/kg, po BID measured on day 7 by […] analysis; assay type: ADME, organism-based, Callithrix jacchus; set-up: dose 40 mg/kg, route oral; details: in vivo; method in brief: as §2
# [16] = Tmax in Rhesus monkey at 15 mg/kg by […] analysis; assay type: ADME, organism-based, Macaca mulatta; set-up: dose 15 mg/kg; details: in vivo
# [17] = Cmax in common marmoset at 40 mg/kg, po measured on day 1 by […] analysis; assay type: ADME, organism-based, Callithrix jacchus; set-up: dose 40 mg/kg, route oral; details: in vivo; method in brief: as §1
# Homo sapiens [18] = assay: AUC (0 to infinity) in human at 500 mg, po by […] analysis; assay type: ADME, organism-based, Plasma; set-up: dose 500 mg, time infinity, route oral; details: in vivo
# [19] = Cmax in common marmoset at 40 mg/kg, po BID measured on day 1 by […] analysis; assay type: ADME, organism-based, Callithrix jacchus; set-up: dose 40 mg/kg, route oral; details: in vivo; method in brief: as §3
# [20] = Tmax in human at 500 mg, po QD measured on day 10 by […] analysis; assay type: ADME, organism-based; details: in vivo
# Homo sapiens [21] = assay: AUC (0 to infinity) in human at 500 mg, po QD measured on day 10 by […] analysis; assay type: ADME, organism-based, Plasma; set-up: dose 500 mg, route oral, time infinity; details: in vivo
# [22] = Tmax in human at 500 mg, po by […] analysis; assay type: ADME, organism-based; details: in vivo
# [23] = Cmax in human at 500 mg, po QD measured on day 10 by […] analysis; details: in vivo
# [24] = Half life in common marmoset at 40 mg/kg, po measured on day 1 by […] analysis; assay type: ADME, organism-based, Callithrix jacchus; set-up: dose 40 mg/kg, route oral; details: in vivo; method in brief: as §1
# [25] = Half life in common marmoset at 40 mg/kg, po BID measured on day 1 by […] analysis; assay type: ADME, organism-based, Callithrix jacchus; set-up: dose 40 mg/kg, route oral; details: in vivo; method in brief: as §3
# Callithrix jacchus [26] = assay: AUC in common marmoset at 40 mg/kg, po BID measured on day 7 by […] analysis; assay type: ADME, organism-based, Plasma; set-up: dose 40 mg/kg, route oral; details: in vivo; method in brief: as §2
smiles,measurement,setting,value
C[C@H]1COc2c(N3CCN(C)CC3)c(F)cc3c(=O)c(C(=O)O)cn1c23.C[C@H]1COc2c(N3CCN(C)CC3)c(F)cc3c(=O)c(C(=O)O)cn1c23.O [LEVOFLOXACIN],half-life,[1],6.4 h
same,AUC,Rhesus monkey [2],21300 ng·h/mL
same,Cmax,[3],5100 ng/mL
same,half-life,[4],7.6 h
same,Activity,Francisella tularensis,Active
same,AUC,Callithrix jacchus [5],112.4 µg/mL/h
same,Tmax,[6],2.2 h
same,Cmax,[7],8500 ng/mL
same,half-life,[8],3.4 h
same,Cmax,[9],5300 ng/mL
same,half-life,[10],2 h
same,Cmax,[11],20900 ng/mL
same,half-life,[12],2.3 h
same,AUC,Callithrix jacchus [13],63.6 µg/mL/h
same,AUC,Rhesus monkey [14],33400 ng·h/mL
same,Tmax,[15],0.5 h
same,Tmax,[16],1.5 h
same,Cmax,[17],18800 ng/mL
same,AUC,Homo sapiens [18],56300 ng·h/mL
same,Cmax,[19],16500 ng/mL
same,Tmax,[20],1.1 h
same,AUC,Homo sapiens [21],47500 ng·h/mL
same,Tmax,[22],1.5 h
same,Cmax,[23],5700 ng/mL
same,half-life,[24],3.9 h
same,half-life,[25],2.4 h
same,AUC,Callithrix jacchus [26],81.4 µg/mL/h
